Results taken from ChEMBL document CHEMBL3243962, “Antileukemic activity of derivatives of 1,2-dimethyl-3,4-bis(hydroxymethyl)-5-phenylpyrrole bis(N-methylcarbamate)” (J Med Chem, 1979).
Calls of active or inactive are those of the source.

What was measured:
Mus musculus [1] = test: Toxicity in mouse P388 cells allografted CD2F1 mouse assessed as body weight loss at 100 mg/kg, ip of total 9 doses starting 24 hrs post tumor inoculation measured on day 5 of inoculation relative to control; format: organism-based; design: dose 100 mg/kg, route intraperitoneal; conditions: in vivo
Method in brief: (§1)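 Male CD2F1 mice inoculated ip with 6×10^6 P388 leukemia cells. Compounds given ip as distilled water–Tween 80 suspension, nine daily doses starting 24 h after inoculation; six mice per dose group. Treated-minus-control body-weight change (T − C) and toxicity-day survivors recorded on day 5 (4 days after first dose).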

Mus musculus [2] = test: Toxicity in mouse P388 cells allografted CD2F1 mouse assessed as mouse survival at 6.25 mg/kg, ip of total 9 doses starting 24 hrs post tumor inoculation measured on day 5 of inoculation relative to control; format: organism-based; design: dose 6.25 mg/kg, route intraperitoneal; conditions: in vivo
Method in brief: (§2)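 Male CD2F1 mice bearing ip P388 leukemia (6×10^6 cells) were dosed ip with nine daily doses in distilled water–Tween 80 suspension, starting 24 h after inoculation. Survivors per group of 6 were counted on day 5, i.e. 4 days after the first dose. Body-weight change of treated minus control mice was also recorded.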

Mus musculus [3] = test: Toxicity in mouse P388 cells allografted CD2F1 mouse assessed as mouse survival at 25 mg/kg, ip of total 9 doses starting 24 hrs post tumor inoculation measured on day 5 of inoculation relative to control; format: organism-based; design: dose 25 mg/kg, route intraperitoneal; conditions: in vivo; method in brief: as §2
Mus musculus [4] = test: Toxicity in mouse P388 cells allografted CD2F1 mouse assessed as mouse survival at 50 mg/kg, ip of total 9 doses starting 24 hrs post tumor inoculation measured on day 5 of inoculation relative to control; format: organism-based; design: dose 50 mg/kg, route intraperitoneal; conditions: in vivo; method in brief: as §2
Mus musculus [5] = test: Toxicity in mouse P388 cells allografted CD2F1 mouse assessed as body weight loss at 50 mg/kg, ip of total 9 doses starting 24 hrs post tumor inoculation measured on day 5 of inoculation relative to control; format: organism-based; design: dose 50 mg/kg, route intraperitoneal; conditions: in vivo; method in brief: as §1
Staphylococcus aureus = test: Antimicrobial activity against Staphylococcus aureus ATCC 25923 at 1 mg after 24 hrs by disk sensitivity assay; format: functional, organism-based
Method in brief: (§3)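 Bacteria grown 24 h in trypticase soy broth; 1 mL used to seed a lawn on trypticase soy agar. Sterile 6 mm paper disks carrying 1 mg test compound placed on agar, incubated 24 h at 37 °C, then zone of inhibition around each disk measured.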

P388 [6] = test: Antitumor activity against mouse P388 cells allografted in CD2F1 mouse assessed as increase in mouse survival at 6.25 mg/kg, ip of total 9 doses starting 24 hrs post tumor inoculation measured on day 5 of inoculation relative to control; format: functional; conditions: route intraperitoneal
Method in brief: (§4)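 Male CD2F1 mice inoculated ip with 6×10^6 P388 leukemia cells. Dosing was ip as a suspension in distilled water–Tween 80, nine daily doses starting 24 h after inoculation. Activity was read as median survival time of treated vs control mice (% T/C); % T/C ≥ 120 was considered significant. Groups were 6 mice.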

Mus musculus [7] = test: Toxicity in mouse P388 cells allografted CD2F1 mouse assessed as body weight loss at 25 mg/kg, ip of total 9 doses starting 24 hrs post tumor inoculation measured on day 5 of inoculation relative to control; format: organism-based; design: dose 25 mg/kg, route intraperitoneal; conditions: in vivo; method in brief: as §1
Mus musculus [8] = test: Toxicity in mouse P388 cells allografted CD2F1 mouse assessed as body weight loss at 12.5 mg/kg, ip of total 9 doses starting 24 hrs post tumor inoculation measured on day 5 of inoculation relative to control; format: organism-based; design: dose 12.5 mg/kg, route intraperitoneal; conditions: in vivo; method in brief: as §1
P388 [9] = test: Antitumor activity against mouse P388 cells allografted in CD2F1 mouse assessed as increase in mouse survival at 100 mg/kg, ip of total 9 doses starting 24 hrs post tumor inoculation measured on day 5 of inoculation relative to control; format: functional; conditions: route intraperitoneal; method in brief: as §4
Mus musculus [10] = test: Toxicity in mouse P388 cells allografted CD2F1 mouse assessed as body weight loss at 6.25 mg/kg, ip of total 9 doses starting 24 hrs post tumor inoculation measured on day 5 of inoculation relative to control; format: organism-based; design: dose 6.25 mg/kg, route intraperitoneal; conditions: in vivo; method in brief: as §1
P388 [11] = test: Antitumor activity against mouse P388 cells allografted in CD2F1 mouse assessed as increase in mouse survival at 50 mg/kg, ip of total 9 doses starting 24 hrs post tumor inoculation measured on day 5 of inoculation relative to control; format: functional; conditions: route intraperitoneal; method in brief: as §4
P388 [12] = test: Antitumor activity against mouse P388 cells allografted in CD2F1 mouse assessed as increase in mouse survival at 25 mg/kg, ip of total 9 doses starting 24 hrs post tumor inoculation measured on day 5 of inoculation relative to control; format: functional; conditions: route intraperitoneal; method in brief: as §4
Mus musculus [13] = test: Toxicity in mouse P388 cells allografted CD2F1 mouse assessed as mouse survival at 12.5 mg/kg, ip of total 9 doses starting 24 hrs post tumor inoculation measured on day 5 of inoculation relative to control; format: organism-based; design: dose 12.5 mg/kg, route intraperitoneal; conditions: in vivo; method in brief: as §2
P388 [14] = test: Antitumor activity against mouse P388 cells allografted in CD2F1 mouse assessed as increase in mouse survival at 12.5 mg/kg, ip of total 9 doses starting 24 hrs post tumor inoculation measured on day 5 of inoculation relative to control; format: functional; conditions: route intraperitoneal; method in brief: as §4
[15] = tested on: Staphylococcus epidermidis; test: Antimicrobial activity against Staphylococcus epidermidis ATCC 12228 at 1 mg after 24 hrs by disk sensitivity assay; format: functional, organism-based; method in brief: as §3
Mus musculus [16] = test: Toxicity in mouse P388 cells allografted CD2F1 mouse assessed as mouse survival at 100 mg/kg, ip of total 9 doses starting 24 hrs post tumor inoculation measured on day 5 of inoculation relative to control; format: organism-based; design: dose 100 mg/kg, route intraperitoneal; conditions: in vivo; method in brief: as §2

Row | Compound | Activity (Mus musculus [1]) | Activity (Mus musculus [2]) | Activity (Mus musculus [3]) | Activity (Mus musculus [4]) | Activity (Mus musculus [5]) | Activity (Staphylococcus aureus) | T/C (P388 [6]) | Activity (Mus musculus [7]) | Activity (Mus musculus [8]) | T/C (P388 [9]) | Activity (Mus musculus [10]) | T/C (P388 [11]) | T/C (P388 [12]) | Activity (Mus musculus [13]) | T/C (P388 [14]) | Activity [15] | Activity (Mus musculus [16])
1 | CNC(=O)OCc1c(COC(=O)NC)c(-c2ccc(OC)cc2)n(C)c1C | 5.5 g | Non-toxic | Non-toxic | Non-toxic | 4.4 g | Active | 135% | 3.4 g | 3.2 g | <70% | 2.4 g | 152% | 145% | Non-toxic | 138% | Active | –
2 | CNC(=O)OCc1c(COC(=O)NC)c(-c2ccc(C)cc2)n(C)c1C | 1.8 g | Non-toxic | Non-toxic | – | 4.5 g | – | 138% | 3.4 g | 3.2 g | – | 1.4 g | – | 144% | Non-toxic | 144% | – | Toxic
3 | CNC(=O)OCc1c(COC(=O)NC)c(-c2ccc(Cl)c(Cl)c2)n(C)c1C | 5.9 g | Non-toxic | Non-toxic | Non-toxic | 3.2 g | – | 145% | 2.4 g | 1.7 g | – | 1.7 g | 163% | 148% | Non-toxic | 145% | Active | –
4 | CNC(=O)OCc1c(COC(=O)NC)c(-c2ccccc2)n(C)c1C | 6 g | Non-toxic | Non-toxic | Non-toxic | 4.6 g | – | 135% | 3.9 g | 3.3 g | <70% | 2.5 g | 90% | 145% | Non-toxic | 130% | – | –
5 | CNC(=O)OCc1c(COC(=O)NC)c(-c2ccc(Cl)cc2)n(C)c1C | 7.5 g | Non-toxic | Non-toxic | Non-toxic | 5.7 g | – | 155% | 4.4 g | 3.2 g | – | 3.4 g | 165% | 153% | Non-toxic | 155% | – | –
